ChEMBL document CHEMBL4387708, “Enhancement of Benzothiazoles as Pteridine Reductase-1 Inhibitors for the Treatment of Trypanosomatidic Infections” (J Med Chem, 2019)
Calls of active or inactive are those of the source. The calls are words filed in the database; no cut-off is given here.

Columns and labels:
[1] = test system: Trypanosoma cruzi; experiment: Growth inhibition of trypomastigote form of Trypanosoma cruzi Y infected in human U2OS cells at 50 uM measured after 72 hrs by DRAQ5 DNA dye based confocal microscopic analysis relative to control; type: organism-based; settings: for growth inhibition (GI): trypanosoma cruzi, 50 µM; for inhibition at 50 µM: Trypanosoma cruzi, Y, U2OS, read-out: GI
[2] = test system: Leishmania infantum; experiment: Growth inhibition of luciferase expressing Leishmania infantum axenic amastigotes infected in human THP1 cells at 10 uM measured after 72 hrs by steady-glo luminescence assay relative to control; type: organism-based; settings: for growth inhibition (GI): leishmania infantum, 72 h, 10 µM; for inhibition at 10 µM: Leishmania infantum, THP-1, 72 h, read-out: GI
[3] = Inhibition of N-terminal His-tagged Trypanosoma brucei pteridine reductase 1 using di-hydrobiopterine as substrate measured at 1 min interval for 50 mins in presence of NADPH
Summary of the method: (§1)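 Photometric PTR1 assay with NADPH and dihydrobiopterin substrate. H₄B formation is coupled non-enzymatically to cytochrome c reduction, read as signal increase at 550 nm.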

[4] = test system: Trypanosoma brucei; experiment: Inhibition of N-terminal His-tagged Trypanosoma brucei pteridine reductase 1 at 50 uM using di-hydrobiopterine as substrate measured at 1 min interval for 50 mins in presence of NADPH relative to control; summary of the method: as §1
[5] = target: T1, Pteridine reductase 1 (Leishmania major) (UniProt Q01782); experiment: Inhibition of Leishmania major pteridine reductase 1 at 50 uM using di-hydrobiopterine as substrate in presence of NADPH relative to control; summary of the method: as §1
T1 sequence (whole entry): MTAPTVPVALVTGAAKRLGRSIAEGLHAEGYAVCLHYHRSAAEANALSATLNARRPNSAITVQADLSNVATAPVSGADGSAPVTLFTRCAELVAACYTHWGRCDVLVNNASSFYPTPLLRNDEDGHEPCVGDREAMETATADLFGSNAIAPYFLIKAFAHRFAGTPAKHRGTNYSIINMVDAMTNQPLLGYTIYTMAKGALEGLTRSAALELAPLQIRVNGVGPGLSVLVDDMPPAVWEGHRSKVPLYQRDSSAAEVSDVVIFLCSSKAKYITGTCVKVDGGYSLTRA

[6] = test system: Trypanosoma brucei; experiment: Growth inhibition of Trypanosoma brucei bloodstream forms at 10 uM measured after 72 hrs by resazurin-based fluorescence assay relative to control; type: organism-based; settings: Trypanosoma brucei, read-out: GI
[7] = test system: Trypanosoma brucei; experiment: Inhibition of PTR1 in Trypanosoma brucei bloodstream forms assessed as potentiation of methotrexate-induced parasitic cell growth inhibition at 10 uM measured after 72 hrs by resazurin-based fluorescence assay (reference value: 19 +/- 6%)
Summary of the method: (§2)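 Bloodstream-form T. brucei resazurin assay: 72 h at 37 °C, 5% CO₂, then fluorescence at ex 540/em 620 nm. Benzothiazole was tested at 10 μM alone and with 4 μM methotrexate. The index is the combination's activity divided by the sum of the activities of 10 μM benzothiazole and 4 μM methotrexate given separately.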

[8] = test system: Trypanosoma brucei; experiment: Inhibition of PTR1 in Trypanosoma brucei bloodstream forms assessed as potentiation of methotrexate-induced parasitic cell growth inhibition by measuring potentiation index at 10 uM measured after 72 hrs by resazurin-based fluorescence assay relative to control (methotrexate); type: functional; summary of the method: as §2
[9] = target: Voltage-gated inwardly rectifying potassium channel KCNH2 (Homo sapiens, UniProt Q12809); experiment: Displacement of Tracer Red from human ERG by fluorescence polarization assay
[10] = target: T2, Cytochrome P450 1A2 (Homo sapiens, UniProt P05177); experiment: Inhibition of human CYP1A2 expressed in baculovirus infected insect cells using beetle D-luciferin as substrate preincubated for 30 mins followed by NADPH addition and measured after 30 mins by CYP450-Glo assay
T2 sequence (P05177 whole entry): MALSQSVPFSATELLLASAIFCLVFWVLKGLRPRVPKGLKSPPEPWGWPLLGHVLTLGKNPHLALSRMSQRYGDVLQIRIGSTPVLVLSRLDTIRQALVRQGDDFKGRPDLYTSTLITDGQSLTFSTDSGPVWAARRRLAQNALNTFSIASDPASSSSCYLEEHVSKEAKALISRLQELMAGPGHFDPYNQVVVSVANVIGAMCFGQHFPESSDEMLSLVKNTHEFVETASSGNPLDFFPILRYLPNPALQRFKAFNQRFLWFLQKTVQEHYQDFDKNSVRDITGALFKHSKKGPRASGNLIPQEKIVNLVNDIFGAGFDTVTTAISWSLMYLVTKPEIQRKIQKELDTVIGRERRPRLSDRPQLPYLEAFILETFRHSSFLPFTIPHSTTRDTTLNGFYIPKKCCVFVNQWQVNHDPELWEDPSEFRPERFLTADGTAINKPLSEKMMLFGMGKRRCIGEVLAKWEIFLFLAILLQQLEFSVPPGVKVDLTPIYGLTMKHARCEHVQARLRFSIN

[11] = target: Cytochrome P450 2C9 (Homo sapiens, UniProt P11712); experiment: Inhibition of human CYP2C9 expressed in baculovirus infected insect cells using beetle D-luciferin as substrate preincubated for 30 mins followed by NADPH addition and measured after 30 mins by CYP450-Glo assay
[12] = target: Cytochrome P450 2C19 (Homo sapiens, UniProt P33261); experiment: Inhibition of human CYP2C19 expressed in baculovirus infected insect cells using beetle D-luciferin as substrate preincubated for 30 mins followed by NADPH addition and measured after 30 mins by CYP450-Glo assay
[13] = target: Cytochrome P450 2D6 (Homo sapiens, UniProt P10635); experiment: Inhibition of human CYP2D6 expressed in baculovirus infected insect cells using beetle D-luciferin as substrate preincubated for 30 mins followed by NADPH addition and measured after 30 mins by CYP450-Glo assay
[14] = target: Cytochrome P450 3A4 (Homo sapiens, UniProt P08684); experiment: Inhibition of human CYP3A4 expressed in baculovirus infected insect cells using beetle D-luciferin as substrate preincubated for 30 mins followed by NADPH addition and measured after 30 mins by CYP450-Glo assay
[15] = Cytotoxicity against human A549 cells after 48 hrs by Celltiter-glo assay; type: cell-based
[16] = Cytotoxicity against human THP1 cells after 72 hrs by MTT assay; type: cell-based, THP-1; settings: read-out: NOAEL
[17] = Cytotoxicity against human U2OS cells assessed as reduction in cell number; type: cell-based
[18] = Mitochondrial toxicity in human 786-O cells measured after 6 hrs by MitoTracker Red chloromethyl-X-rosamine based assay; type: cell-based, 786-0
[19] = Selectivity ratio of IC50 for Leishmania major pteridine reductase 1 to IC50 for N-terminal His-tagged Trypanosoma brucei pteridine reductase 1
[20] = target: T3, Pteridine reductase 1 (Leishmania major, UniProt Q01782); experiment: Inhibition of Leishmania major pteridine reductase 1 using di-hydrobiopterine as substrate in presence of NADPH; summary of the method: as §1
T3 sequence (Q01782 whole entry): T1 sequence (whole entry)

Chain of Cytochrome P450 3A4 (P08684 whole entry): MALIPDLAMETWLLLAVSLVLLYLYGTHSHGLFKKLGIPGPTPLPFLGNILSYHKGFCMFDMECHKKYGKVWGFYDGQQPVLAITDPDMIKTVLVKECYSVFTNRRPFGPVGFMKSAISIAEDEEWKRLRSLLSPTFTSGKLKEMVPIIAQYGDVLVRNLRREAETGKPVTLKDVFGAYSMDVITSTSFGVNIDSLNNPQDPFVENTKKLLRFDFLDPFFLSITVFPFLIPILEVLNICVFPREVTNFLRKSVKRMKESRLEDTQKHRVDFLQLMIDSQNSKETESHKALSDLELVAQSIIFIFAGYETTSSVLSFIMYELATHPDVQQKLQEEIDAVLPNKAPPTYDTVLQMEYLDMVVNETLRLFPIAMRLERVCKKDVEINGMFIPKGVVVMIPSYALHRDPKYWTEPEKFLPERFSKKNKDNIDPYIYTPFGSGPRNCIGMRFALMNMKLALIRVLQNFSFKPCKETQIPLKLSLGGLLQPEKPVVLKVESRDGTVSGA
Chain of Cytochrome P450 2C19 (P33261 whole entry): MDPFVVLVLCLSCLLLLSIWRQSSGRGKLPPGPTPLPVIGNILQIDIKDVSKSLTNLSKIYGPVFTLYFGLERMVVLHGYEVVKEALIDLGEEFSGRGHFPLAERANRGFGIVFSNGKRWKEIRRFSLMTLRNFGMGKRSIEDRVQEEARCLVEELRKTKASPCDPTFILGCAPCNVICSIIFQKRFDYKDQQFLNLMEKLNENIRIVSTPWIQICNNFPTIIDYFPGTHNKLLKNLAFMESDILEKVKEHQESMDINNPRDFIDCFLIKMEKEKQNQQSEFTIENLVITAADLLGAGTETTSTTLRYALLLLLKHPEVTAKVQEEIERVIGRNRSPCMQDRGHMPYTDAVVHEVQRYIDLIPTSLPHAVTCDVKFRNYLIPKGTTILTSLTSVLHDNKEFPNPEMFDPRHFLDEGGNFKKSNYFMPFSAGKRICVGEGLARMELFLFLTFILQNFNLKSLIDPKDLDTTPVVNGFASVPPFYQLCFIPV
Chain of Cytochrome P450 2C9 (P11712 whole entry): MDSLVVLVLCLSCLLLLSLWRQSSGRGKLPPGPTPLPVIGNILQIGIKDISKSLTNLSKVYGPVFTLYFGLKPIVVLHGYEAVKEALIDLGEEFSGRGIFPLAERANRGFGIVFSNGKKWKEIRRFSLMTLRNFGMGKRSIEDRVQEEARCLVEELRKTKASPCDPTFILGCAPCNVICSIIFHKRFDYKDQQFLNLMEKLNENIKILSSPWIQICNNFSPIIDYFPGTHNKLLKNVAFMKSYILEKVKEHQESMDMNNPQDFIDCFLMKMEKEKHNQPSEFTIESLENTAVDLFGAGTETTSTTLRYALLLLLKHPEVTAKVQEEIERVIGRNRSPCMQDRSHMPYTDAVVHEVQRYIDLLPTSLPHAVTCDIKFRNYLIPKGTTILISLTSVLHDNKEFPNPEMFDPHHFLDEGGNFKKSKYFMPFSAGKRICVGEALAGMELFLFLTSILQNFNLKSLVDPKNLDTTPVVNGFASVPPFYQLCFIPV
Chain of Cytochrome P450 2D6 (P10635 whole entry): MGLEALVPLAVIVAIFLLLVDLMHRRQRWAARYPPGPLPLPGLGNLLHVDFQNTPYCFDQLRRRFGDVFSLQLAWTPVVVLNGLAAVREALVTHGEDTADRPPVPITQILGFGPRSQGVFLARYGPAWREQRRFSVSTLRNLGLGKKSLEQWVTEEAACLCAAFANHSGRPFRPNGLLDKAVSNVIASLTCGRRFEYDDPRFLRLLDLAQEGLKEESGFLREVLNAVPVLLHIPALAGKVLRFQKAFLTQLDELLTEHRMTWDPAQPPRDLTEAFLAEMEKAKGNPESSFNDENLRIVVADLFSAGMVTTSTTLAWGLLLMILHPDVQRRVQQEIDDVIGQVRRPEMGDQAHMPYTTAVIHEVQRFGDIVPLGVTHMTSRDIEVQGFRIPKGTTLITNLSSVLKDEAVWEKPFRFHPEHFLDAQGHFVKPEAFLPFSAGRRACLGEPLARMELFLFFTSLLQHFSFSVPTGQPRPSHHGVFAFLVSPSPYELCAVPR
Chain of Voltage-gated inwardly rectifying potassium channel KCNH2 (Q12809 whole entry): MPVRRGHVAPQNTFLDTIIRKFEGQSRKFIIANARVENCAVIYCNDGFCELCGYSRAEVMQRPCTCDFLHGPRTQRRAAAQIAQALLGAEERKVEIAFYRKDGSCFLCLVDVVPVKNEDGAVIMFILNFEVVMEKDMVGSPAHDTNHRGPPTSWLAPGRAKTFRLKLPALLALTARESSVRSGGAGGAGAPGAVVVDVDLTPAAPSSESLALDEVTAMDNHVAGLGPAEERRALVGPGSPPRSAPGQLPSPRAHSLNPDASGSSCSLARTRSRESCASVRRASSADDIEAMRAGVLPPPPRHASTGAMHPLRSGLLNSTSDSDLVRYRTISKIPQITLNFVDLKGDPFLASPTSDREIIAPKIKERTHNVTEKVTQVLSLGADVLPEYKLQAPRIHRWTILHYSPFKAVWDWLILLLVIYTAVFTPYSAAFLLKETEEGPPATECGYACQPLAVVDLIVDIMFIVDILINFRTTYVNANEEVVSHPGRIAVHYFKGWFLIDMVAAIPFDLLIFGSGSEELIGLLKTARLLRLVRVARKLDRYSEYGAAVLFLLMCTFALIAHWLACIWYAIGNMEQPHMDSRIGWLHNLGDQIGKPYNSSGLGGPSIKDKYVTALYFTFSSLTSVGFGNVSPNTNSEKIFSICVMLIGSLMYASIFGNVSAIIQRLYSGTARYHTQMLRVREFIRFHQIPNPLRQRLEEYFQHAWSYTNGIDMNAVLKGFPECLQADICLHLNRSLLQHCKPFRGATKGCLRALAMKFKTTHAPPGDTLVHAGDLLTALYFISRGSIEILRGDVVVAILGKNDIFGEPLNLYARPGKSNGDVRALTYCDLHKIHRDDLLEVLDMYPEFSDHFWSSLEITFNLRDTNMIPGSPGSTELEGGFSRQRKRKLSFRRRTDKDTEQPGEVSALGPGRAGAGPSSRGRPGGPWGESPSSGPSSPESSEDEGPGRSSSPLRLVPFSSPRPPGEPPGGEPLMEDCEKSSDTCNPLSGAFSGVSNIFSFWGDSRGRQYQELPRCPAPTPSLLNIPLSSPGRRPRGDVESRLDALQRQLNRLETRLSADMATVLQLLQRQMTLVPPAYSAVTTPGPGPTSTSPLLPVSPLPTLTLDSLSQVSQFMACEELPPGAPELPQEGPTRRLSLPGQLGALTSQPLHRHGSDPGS

| Structure (SMILES) | IC50 [3] | inhibition [4] | inhibition [5] | IC50 [10] | IC50 [11] | IC50 [12] | IC50 [13] | IC50 [14] | Ratio IC50 [19] | IC50 ([20]; read-out: IC50) | growth inhibition (GI) [1] | growth inhibition (GI) [2] | inhibition at 10 µM [6] | IC50 [9] | GI50 at 48 h [15] | MNTC at 72 h [16] | GI50 [17] | IC50 at 6 h [18] | inhibition at 50 µM [1] | further results |
| --- | --- | --- | --- | --- | --- | --- | --- | --- | --- | --- | --- | --- | --- | --- | --- | --- | --- | --- | --- | --- |
| COC(=O)c1ccc(CS(=O)(=O)c2ccc3nc(N)sc3c2)cc1 | > 100 µM | > 60% | > 60% | > 25 µM | 10 to 25 µM | < 10 µM | < 10 µM | 10 to 25 µM | 2 to 100 | 65.9 µM | Non-Toxic | – | 14% | > 25 µM | > 25 µM | > 25 µM | > 25 µM | > 25 µM | – | inhibition at 10 µM [2]: 12% |
| Nc1nc2ccc(C(=O)N(Cc3ccccc3)Cc3ccc(Cl)c(Cl)c3)cc2s1 | 12 µM | > 60% | inactive | > 25 µM | < 10 µM | < 10 µM | < 10 µM | < 10 µM | 2 to 100 | – | – | Non-Toxic | 26% | > 25 µM | > 25 µM | > 25 µM | > 25 µM | 10 to 25 µM | 62.1% | IC50 [20]: Not Active |
| N#Cc1ccc(CNC(=O)c2ccc3nc(N)sc3c2)cc1 | 42.9 µM | > 60% | > 60% | > 25 µM | > 25 µM | > 25 µM | > 25 µM | > 25 µM | 2 to 100 | 73.3 µM | Non-Toxic | Non-Toxic | 8% | > 25 µM | > 25 µM | > 25 µM | > 25 µM | > 25 µM | – | – |
| Nc1nc2ccc(C(=O)NC(c3ccccc3)c3ccccc3)cc2s1 | 18.5 µM | > 60% | > 60% | > 25 µM | < 10 µM | < 10 µM | < 10 µM | < 10 µM | 2 to 100 | 88.5 µM | – | – | 10% | > 25 µM | > 25 µM | > 25 µM | > 25 µM | > 25 µM | 37.8% | inhibition at 10 µM [2]: 15% |
| Nc1nc2ccc(OCc3ccccc3)cc2s1 | 13.4 µM | > 60% | inactive | < 10 µM | > 25 µM | > 25 µM | < 10 µM | 10 to 25 µM | 2 to 100 | – | Non-Toxic | Non-Toxic | 28% | < 10 µM | > 25 µM | > 25 µM | > 25 µM | > 25 µM | – | IC50 [20]: Not Active |
| Nc1nc2ccc(C(=O)NCc3ccccc3N)cc2s1 | 13.9 µM | > 60% | > 60% | > 25 µM | > 25 µM | > 25 µM | 10 to 25 µM | 10 to 25 µM | 2 to 100 | 64.7 µM | – | Non-Toxic | 8% | > 25 µM | > 25 µM | > 25 µM | > 25 µM | > 25 µM | 6.1% | – |
| COC(=O)c1ccc(CNC(=O)c2ccc3nc(N)sc3c2)cc1 | 16.5 µM | > 60% | > 60% | > 25 µM | 10 to 25 µM | > 25 µM | > 25 µM | > 25 µM | 2 to 100 | 36 µM | Non-Toxic | Non-Toxic | 16% | > 25 µM | > 25 µM | > 25 µM | > 25 µM | > 25 µM | – | – |

Now those with a lower IC50 [3], led by results:

| IC50 [3] | inhibition [4] | inhibition [5] | IC50 [10] | IC50 [11] | IC50 [12] | IC50 [13] | IC50 [14] | Ratio IC50 [19] | IC50 ([20]; read-out: IC50) | Structure (SMILES) | growth inhibition (GI) [1] | growth inhibition (GI) [2] | inhibition at 10 µM [6] | IC50 [9] | GI50 at 48 h [15] | MNTC at 72 h [16] | GI50 [17] | IC50 at 6 h [18] | inhibition at 50 µM [1] | further results |
| --- | --- | --- | --- | --- | --- | --- | --- | --- | --- | --- | --- | --- | --- | --- | --- | --- | --- | --- | --- | --- |
| 3 µM | > 60% | 55.5% | > 25 µM | > 25 µM | 10 to 25 µM | < 10 µM | < 10 µM | 2 to 100 | – | N#Cc1ccc(CS(=O)(=O)c2ccc3nc(N)sc3c2)cc1 | Non-Toxic | Non-Toxic | 9 to 13% | > 25 µM | > 25 µM | > 25 µM | > 25 µM | > 25 µM | – | growth inhibition (GI) [7]: 48%; Ratio [8]: 1.5 |
| 6.46 µM | > 60% | > 60% | > 25 µM | > 25 µM | > 25 µM | > 25 µM | < 10 µM | 2 to 100 | 3.51 µM | Nc1nc2ccc(C(=O)NCc3ccccc3[N+](=O)[O-])cc2s1 | – | Non-Toxic | 18% | > 25 µM | > 25 µM | > 25 µM | > 25 µM | < 10 µM | 19% | – |
| 5.4 µM | > 60% | > 60% | > 25 µM | > 25 µM | < 10 µM | < 10 µM | < 10 µM | 2 to 100 | 15.3 µM | Nc1nc2ccc(C(=O)NCc3ccc(Cl)c(Cl)c3)cc2s1 | Non-Toxic | – | 5% | > 25 µM | > 25 µM | > 25 µM | > 25 µM | < 10 µM | – | inhibition at 10 µM [2]: 5% |
| 1.7 µM | > 60% | > 60% | > 25 µM | > 25 µM | < 10 µM | > 25 µM | 10 to 25 µM | 2 to 100 | 66.6 µM | COC(=O)c1ccc(COc2ccc3nc(N)sc3c2)cc1 | – | Non-Toxic | 22% | 10 to 25 µM | > 25 µM | 10 to 25 µM | > 25 µM | > 25 µM | 8.79% | – |
